# Published values from different studies.
# Lines come from different studies, so protocols differ. pIC50: −log10 of the molar value.
# STAT3: Signal transducer and activator of transcription 3 (STAT3, Homo sapiens, UniProt P40763)
# CTSB: Cathepsin B (CTSB, Homo sapiens, UniProt P07858)
Compound,target,read-out,action,method,notes,measurement,value
NC(=O)CC[C@H](NC(=O)[C@@H]1CC[C@@H]2CCN(C(=O)CCCCCC#Cc3cccc4c3CN(C3CCC(=O)NC3=O)C4=O)C[C@H](NC(=O)c3cc4cc(C(F)(F)P(=O)(O)O)ccc4[nH]3)C(=O)N21)C(=O)NC(c1ccccc1)c1ccccc1 (stereo partly shown),STAT3,protein level,degrader,luciferase,,DC50,360 to 380 nM
CCC(C(=O)Nc1cc(NC2CNC2)ccc1C)n1cccc2nc(SCc3ccc(F)cc3)nc1-2 (stereo not shown),CTSB,enzyme activity,inhibitor,,,pIC50,< 4.00
CNC(=O)c1ccc(-c2cnn3ccc(C(=O)N(C)c4ccc(Cl)c(C(=O)O)c4)cc23)cc1,"ALK tyrosine kinase receptor (ALK, Homo sapiens, UniProt Q9UM73)",enzyme activity,inhibitor,,,pIC50,< 4.52
CC(C)C[C@H](NC(=O)[C@H]1O[C@@H]1C(=O)O)C(=O)NCCCCN=C(N)N,CTSB,enzyme activity,inhibitor,,,pIC50,7.93
Cn1nccc1[C@]1(CNC(=O)c2ccc(F)c(F)c2-c2ccc(C(F)(F)F)cc2)NC(=O)NC1=O,CTSB,enzyme activity,inhibitor,,,pIC50,< 4.00
NC(=O)CC[C@H](NC(=O)[C@@H]1CC[C@@H]2CCN(C(=O)CCCCCC#Cc3cccc4c3CN(C3CCC(=O)NC3=O)C4=O)C[C@H](NC(=O)c3cc4cc(C(=O)P(=O)(O)O)ccc4[nH]3)C(=O)N21)C(=O)NC(c1ccccc1)c1ccccc1 (stereo partly shown),STAT3,protein level,degrader,luciferase,,DC50,360 to 380 nM
CC(=O)N[C@H]1Cc2ccc(cc2)OC/C=C/C[C@@H](C(=O)N[C@@H](CCCNC(=N)N)C(=O)c2nc3ccccc3s2)NC(=O)[C@H](CC(C)C)NC1=O,"Suppressor of tumorigenicity 14 protein (ST14, Homo sapiens, UniProt Q9Y5Y6)",enzyme activity,inhibitor,fluorescence,with preincubation,pIC50,8.34
CC[C@H](C)[C@H](NC(=O)[C@H](CO)NC(=O)CNC(=O)[C@@H](NC(=O)[C@@H](NC(=O)[C@@H](NC(=O)CN)[C@@H](C)O)C(C)C)[C@@H](C)O)C(=O)N[C@@H](CC(C)C)C(=O)N[C@H](C(=O)N1CCC[C@H]1C(=O)N[C@H](C(=O)N[C@@H](CC(=O)O)C(=O)N[C@@H](Cc1ccc(O)cc1)C(=O)NCC(=O)N[C@H]1CSSC[C@@H](C(=O)N[C@@H](CO)C(=O)N[C@H](C(=O)N[C@@H](C)C(=O)N[C@@H](CCSC)C(=O)N[C@@H](Cc2ccc(O)cc2)C(=O)NCC(=O)NCC(=O)N[C@H](C(=O)N[C@H](C(=O)N[C@@H](CC(=O)O)C(=O)N2CCC[C@H]2C(=O)N[C@H](C(=O)N[C@@H](CCCNC(=N)N)C(=O)N[C@@H](Cc2ccccc2)C(=O)N2CCC[C@H]2C(=O)N[C@@H](CC(N)=O)C(=O)N[C@@H](C)C(=O)N[C@@H](Cc2c[nH]c3ccccc23)C(=O)N[C@@H](CCCNC(=N)N)C(=O)N[C@@H](CCC(=O)O)C(=O)N[C@@H](CC(C)C)C(=O)O)[C@@H](C)CC)[C@@H](C)CC)C(C)C)C(C)C)NC(=O)[C@H](CC(C)C)NC(=O)[C@H](Cc2ccccc2)NC(=O)[C@@H]2CCCN2C(=O)[C@H](CC(N)=O)NC(=O)[C@H](Cc2ccccc2)NC1=O)[C@@H](C)CC)[C@@H](C)O,CTSB,enzyme activity,inhibitor,,,pIC50,< 3.70
CCC(C(=O)Nc1cc(NC2CCNC2)ccc1C)n1cc(Br)cc2nc(SCc3ccc(F)cc3)nc1-2 (stereo not shown),CTSB,enzyme activity,inhibitor,,,pIC50,< 4.00
COC(=O)c1cc(N(C)C(=O)c2ccn3ncc(-c4ccc(C(=O)O)cc4)c3c2)ccc1Cl,"Serine/threonine-protein kinase pim-1 (PIM1, Homo sapiens, UniProt P11309)",enzyme activity,inhibitor,,,pIC50,7.03
